ChEMBL document CHEMBL3046785, “Antifungal activity of borrelidin produced by a Streptomyces strain isolated from soybean” (J Agric Food Chem, 2012)
Values after ≈ are worked out from the molar mass of the structure shown.

Columns and labels:
Glycine max = experiment: Phytotoxicity against germinated Glycine max (soybean) seeds at 10 mg/L; format: organism-based; conditions: in vivo
Phytophthora sojae [1] = experiment: Antifungal activity against Phytophthora sojae race 1 assessed as growth inhibition at 28 degC after 7 days (beneficial crop soybean); format: functional, organism-based; conditions: race 1, 168 h
How it was run: (§1)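 Race-specific mycelial growth assay on carrot agar (CA) at 28 °C. Test article was dissolved in methanol, diluted with water and added to CA; a 0.2% methanol plate served as negative control. A 5 mm plug from the colony margin was centred on each plate. Colony diameters were recorded once the control was covered. Inhibition = (1 − D/Dc) × 100. EC50/EC95 came from linear regression. Run in triplicate.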

Phytophthora sojae [2] = experiment: Antifungal activity against Phytophthora sojae race 3 assessed as growth inhibition at 28 degC after 7 days (beneficial crop soybean); format: functional, organism-based; conditions: race 3, 168 h; how it was run: as §1
Phytophthora sojae [3] = experiment: Antifungal activity against Phytophthora sojae race 4 assessed as growth inhibition at 28 degC after 7 days (beneficial crop soybean); format: functional, organism-based; conditions: race 4, 168 h; how it was run: as §1
Phytophthora sojae [4] = experiment: Antifungal activity against Phytophthora sojae race 5 assessed as growth inhibition at 28 degC after 7 days (beneficial crop soybean); format: functional, organism-based; conditions: race 5, 168 h; how it was run: as §1
Phytophthora sojae [5] = experiment: Antifungal activity against Phytophthora sojae race 9 assessed as growth inhibition at 28 degC after 7 days (beneficial crop soybean); format: functional, organism-based; conditions: race 9, 168 h; how it was run: as §1
Phytophthora sojae [6] = experiment: Antifungal activity against Phytophthora sojae race 13 assessed as growth inhibition at 28 degC after 7 days (beneficial crop soybean); format: functional, organism-based; conditions: race 13, 168 h; how it was run: as §1
Phytophthora sojae [7] = experiment: Antifungal activity against Phytophthora sojae race 44 assessed as growth inhibition at 28 degC after 7 days (beneficial crop soybean); format: functional, organism-based; conditions: race 44, 168 h; how it was run: as §1
Phytophthora sojae [8] = experiment: Antifungal activity against Phytophthora sojae race 54 assessed as growth inhibition at 28 degC after 7 days (beneficial crop soybean); format: functional, organism-based; conditions: race 54, 168 h; how it was run: as §1
Phytophthora sojae [9] = experiment: Antifungal activity against Phytophthora sojae race 1 in germinated soybean seeds assessed as root length at 1 mg/L after 48 hr (untreated control = 4.15 +/- 0.71 cm); format: functional
Phytophthora sojae [10] = experiment: Antifungal activity against Phytophthora sojae race 1 in germinated soybean seeds assessed as root length at 5 mg/L after 48 hr (untreated control = 4.15 +/- 0.71 cm); format: functional
Phytophthora sojae [11] = experiment: Antifungal activity against Phytophthora sojae race 1 in germinated soybean seeds assessed as root length at 10 mg/L after 48 hr (untreated control = 4.15 +/- 0.71 cm); format: functional
Phytophthora sojae [12] = experiment: Antifungal activity against Phytophthora sojae race 1 in germinated soybean seeds assessed as lesion length at 1 mg/L after 48 hr (untreated control = 3.34 +/- 0.64 cm); format: functional
Phytophthora sojae [13] = experiment: Antifungal activity against Phytophthora sojae race 1 in germinated soybean seeds assessed as lesion length at 5 mg/L after 48 hr (untreated control = 3.34 +/- 0.64 cm); format: functional
Phytophthora sojae [14] = experiment: Antifungal activity against Phytophthora sojae race 1 in germinated soybean seeds assessed as lesion length at 10 mg/L after 48 hr (untreated control = 3.34 +/- 0.64 cm); format: functional
Phytophthora sojae [15] = experiment: Antifungal activity against Phytophthora sojae race 1 in germinated soybean seeds assessed as disease control efficacy at 1 mg/L after 48 hr relative to control; format: functional
How it was run: (§2)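 Seeds (Hefeng-25) were surface-sterilised (10% NaOCl, 20 min), rinsed, and germinated at 30 °C until roots exceeded 10 mm, five per dish on wet filter paper. Roots received 2 mL of solution: 1% Tween 80 in water, or 25% WP in water (4/20/40 mg/L = 1/5/10 mg a.i./L). A 7 mm race 1 disk was placed on the roots and removed after 24 h. After 48 h at 28 °C, roots were rated 0–4 and disease index computed. Efficiency is relative to the inoculated Tween control. Three experiments.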

Phytophthora sojae [16] = experiment: Antifungal activity against Phytophthora sojae race 1 in germinated soybean seeds assessed as disease control efficacy at 5 mg/L after 48 hr relative to control; format: functional; how it was run: as §2
Phytophthora sojae [17] = experiment: Antifungal activity against Phytophthora sojae race 1 in germinated soybean seeds assessed as disease control efficacy at 10 mg/L after 48 hr relative to control; format: functional; how it was run: as §2
Phytophthora sojae [18] = experiment: Antifungal activity against Phytophthora sojae race 1 in germinated soybean seeds assessed as root length at 4 mg/L after 48 hr compound at 25% WP (untreated control = 4.15 +/- 0.71 cm); format: functional
Phytophthora sojae [19] = experiment: Antifungal activity against Phytophthora sojae race 1 in germinated soybean seeds assessed as root length at 20 mg/L after 48 hr compound at 25% WP (untreated control = 4.15 +/- 0.71 cm); format: functional
Phytophthora sojae [20] = experiment: Antifungal activity against Phytophthora sojae race 1 in germinated soybean seeds assessed as root length at 40 mg/L after 48 hr compound at 25% WP (untreated control = 4.15 +/- 0.71 cm); format: functional
Phytophthora sojae [21] = experiment: Antifungal activity against Phytophthora sojae race 1 in germinated soybean seeds assessed as lesion length at 4 mg/L after 48 hr compound at 25% WP (untreated control = 3.34 +/- 0.64 cm); format: functional
Phytophthora sojae [22] = experiment: Antifungal activity against Phytophthora sojae race 1 in germinated soybean seeds assessed as lesion length at 20 mg/L after 48 hr compound at 25% WP (untreated control = 3.34 +/- 0.64 cm); format: functional
Phytophthora sojae [23] = experiment: Antifungal activity against Phytophthora sojae race 1 in germinated soybean seeds assessed as lesion length at 40 mg/L after 48 hr compound at 25% WP (untreated control = 3.34 +/- 0.64 cm); format: functional
Phytophthora sojae [24] = experiment: Antifungal activity against Phytophthora sojae race 1 in germinated soybean seeds assessed as disease control efficacy at 4 mg/L after 48 hr compound at 25% WP relative to control; format: functional; how it was run: as §2
Phytophthora sojae [25] = experiment: Antifungal activity against Phytophthora sojae race 1 in germinated soybean seeds assessed as disease control efficacy at 20 mg/L after 48 hr compound at 25% WP relative to control; format: functional; how it was run: as §2
Phytophthora sojae [26] = experiment: Antifungal activity against Phytophthora sojae race 1 in germinated soybean seeds assessed as disease control efficacy at 40 mg/L after 48 hr compound at 25% WP relative to control; format: functional; how it was run: as §2

## C[C@@H]1C[C@H](C)C[C@H](C)[C@@H](O)CC(=O)O[C@H]([C@@H]2CCC[C@H]2C(=O)O)C/C=C/C=C(/C#N)[C@H](O)[C@@H](C)C1 [BORRELIDIN]
Glycine max
  Activity: Non-toxic
Phytophthora sojae [1]
  EC50: 0.0056 µg/mL (≈ 0.0114 µM)
  EC95: 0.026 µg/mL (≈ 0.0531 µM)
Phytophthora sojae [2]
  EC50: 0.0051 µg/mL (≈ 0.0104 µM)
  EC95: 0.021 µg/mL (≈ 0.0429 µM)
Phytophthora sojae [3]
  EC50: 0.0038 µg/mL (≈ 0.00776 µM)
  EC95: 0.017 µg/mL (≈ 0.0347 µM)
Phytophthora sojae [4]
  EC50: 0.0052 µg/mL (≈ 0.0106 µM)
  EC95: 0.02 µg/mL (≈ 0.0408 µM)
Phytophthora sojae [5]
  EC50: 0.0053 µg/mL (≈ 0.0108 µM)
  EC95: 0.02 µg/mL (≈ 0.0408 µM)
Phytophthora sojae [6]
  EC50: 0.0057 µg/mL (≈ 0.0116 µM)
  EC95: 0.021 µg/mL (≈ 0.0429 µM)
Phytophthora sojae [7]
  EC50: 0.0047 µg/mL (≈ 0.0096 µM)
  EC95: 0.018 µg/mL (≈ 0.0368 µM)
Phytophthora sojae [8]
  EC50: 0.0057 µg/mL (≈ 0.0116 µM)
  EC95: 0.021 µg/mL (≈ 0.0429 µM)
Phytophthora sojae [9]
  Activity: 6.24 cm
Phytophthora sojae [10]
  Activity: 6.53 cm
Phytophthora sojae [11]
  Activity: 6.81 cm
Phytophthora sojae [12]
  Activity: 1.91 cm
Phytophthora sojae [13]
  Activity: 0.73 cm
Phytophthora sojae [14]
  Activity: 0.25 cm
Phytophthora sojae [15]
  Efficacy: 56.25%
Phytophthora sojae [16]
  Efficacy: 80.76%
Phytophthora sojae [17]
  Efficacy: 94.72%

## COCC(=O)N(c1c(C)cccc1C)C(C)C(=O)OC (stereo unspecified) [METALAXYL]
Phytophthora sojae [18]
  Activity: 6.21 cm
Phytophthora sojae [19]
  Activity: 6.48 cm
Phytophthora sojae [20]
  Activity: 6.73 cm
Phytophthora sojae [21]
  Activity: 2.57 cm
Phytophthora sojae [22]
  Activity: 1.34 cm
Phytophthora sojae [23]
  Activity: 0.62 cm
Phytophthora sojae [24]
  Efficacy: 45.52%
Phytophthora sojae [25]
  Efficacy: 71.97%
Phytophthora sojae [26]
  Efficacy: 87.7%
Phytophthora sojae [1]
  EC50: 0.35 µg/mL (≈ 1.25 µM)
  EC95: 6.82 µg/mL (≈ 24.4 µM)
Phytophthora sojae [2]
  EC50: 0.17 µg/mL (≈ 0.609 µM)
  EC95: 4.63 µg/mL (≈ 16.6 µM)
Phytophthora sojae [3]
  EC50: 0.18 µg/mL (≈ 0.644 µM)
  EC95: 8.03 µg/mL (≈ 28.7 µM)
Phytophthora sojae [4]
  EC50: 0.3 µg/mL (≈ 1.07 µM)
  EC95: 11.6 µg/mL (≈ 41.5 µM)
Phytophthora sojae [5]
  EC50: 0.34 µg/mL (≈ 1.22 µM)
  EC95: 11.8 µg/mL (≈ 42.3 µM)
Phytophthora sojae [6]
  EC50: 0.32 µg/mL (≈ 1.15 µM)
  EC95: 7.55 µg/mL (≈ 27 µM)
Phytophthora sojae [7]
  EC50: 0.28 µg/mL (≈ 1 µM)
  EC95: 12.2 µg/mL (≈ 43.9 µM)
Phytophthora sojae [8]
  EC50: 0.3 µg/mL (≈ 1.07 µM)
  EC95: 13.3 µg/mL (≈ 47.5 µM)
